In ChEMBL document CHEMBL1135654, “Antitumor agents. 1. Synthesis, biological evaluation, and molecular modeling of 5H-pyrido[3,2-a]phenoxazin-5-one, a compound with potent antiproliferative activity” (J Med Chem, 2002):
Starred links: 1 amine or outer side, 2 acyl side, 3 side chain; linkers in the order of their positions; H or OH if unused. Positions of bridges follow the written chain, without caps; N, C: chain ends. Non-standard residues stand in square brackets, D forms with d. Residues, ends and D or L forms follow the SMILES beside them. Chains are numbered I, II in the order given. Actinocin(1to9) = Cc1c2oc3c(C)ccc(C(=O)[*:2])c3nc-2c(C(=O)[*:1])c(N)c1=O; NMeV = CN[C@H](C(=O)O)C(C)C; Sar = CNCC(=O)O

How the values were obtained:
[1] = tested on: MT4; test: Compound concentration required to reduce the cell proliferation of human CD4+T cells by 50%, using MTT method.; format: functional, cell-based
Procedure, shortened: (§1)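 Leukemia/lymphoma cells in exponential growth resuspended at 1 × 10^5 cells/mL in RPMI 1640 (10% FCS, antibiotics) with serial dilutions of drug (DMSO stock 200 µM diluted in medium). Viability by MTT after 96 h at 37 °C, 5% CO2. Growth expressed as % of untreated controls; IC50 by linear regression. Controls underwent ≥3 rounds of multiplication. Mean of three independent determinations.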

[2] = tested on: CCRF-CEM; test: Compound concentration required to reduce the cell proliferation of human acute T-lymphoblastic leukemia CCRF-CEM cells by 50%, using MTT method.; format: functional, cell-based; procedure, shortened: as §1
[3] = tested on: HEp-2; test: Compound concentration required to reduce the cell proliferation of larynx carcinoma cells by 50%, using MTT method.; format: functional, cell-based; conditions: Homo sapiens
Procedure, shortened: (§2)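 Solid-tumor cells in exponential growth seeded at 5 × 10^4 cells/mL in their own medium with 10% FCS, allowed to adhere 16 h, then serially diluted drug added (DMSO stock 200 µM diluted in medium). MTT viability read 4 days later, 37 °C, 5% CO2. IC50 by linear regression from % of untreated control growth. Three independent determinations.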

[4] = tested on: HeLa; test: Compound concentration required to reduce the cell proliferation of cervix carcinoma Hela cells by 50%, using MTT method.; format: functional, cell-based; conditions: Homo sapiens; procedure, shortened: as §2
[5] = tested on: CCRF-SB; test: Compound concentration required to reduce the cell proliferation of human acute B-lymphoblastic leukemia CCRF-SB cells by 50%, using MTT method.; format: functional, cell-based; procedure, shortened: as §1
[6] = Compound concentration required to reduce the cell proliferation of Wild type and drug-resistant KB subclones passaged in the presence of etoposide 7 uM by 50%; format: functional; conditions: Homo sapiens
Procedure, shortened: (§3)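 Cells seeded at 5 × 10^4 cells/mL, adhered 16 h, exposed to serial drug dilutions; MTT after 4 days. IC50 by linear regression versus untreated controls; mean ± SD of three independent determinations.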

[7] = Compound concentration required to reduce the cell proliferation of Wild type and Drug- resistant KB subclones passaged in the presence of doxorubicin 0.09 uM by 50%; format: functional; conditions: Homo sapiens; procedure, shortened: as §3
[8] = tested on: MT4; test: Antitumor activity against human CD4+T cells expressing the TAT gene of HTLV-1 MT-4 cells; format: functional, cell-based; procedure, shortened: as §1
[9] = tested on: 5637; test: Antitumor activity against human bladder carcinoma 5637 cells; format: functional, cell-based; procedure, shortened: as §2
[10] = tested on: MT4; test: Antitumor activity against […] human acute T-lymphoblastic leukemia MT-4 cells; format: functional, cell-based; procedure, shortened: as §1
[11] = tested on: C8166; test: Antitumor activity against […] human acute T-lymphoblastic leukemia C8166 cells; format: functional, cell-based; procedure, shortened: as §1
[12] = tested on: ACHN; test: Antitumor activity against human renal adenocarcinoma ACHN cells; format: functional, cell-based; procedure, shortened: as §2
[13] = tested on: SK-MEL-28; test: Antitumor activity against human skin melanoma […] cells; format: functional, cell-based; procedure, shortened: as §2
[14] = tested on: DU-145; test: Antitumor activity against human prostate carcinoma DU145 cells; format: functional, cell-based; procedure, shortened: as §2
[15] = tested on: HepG2; test: Antitumor activity against human hepatocellular carcinoma HepG2 cells; format: functional, cell-based; procedure, shortened: as §2
[16] = tested on: CRL-7065 cell line; test: Antitumor activity against human foreskin fibroblasts CRL7065 cells; format: functional, cell-based; procedure, shortened: as §2
[17] = tested on: SK-MES-1; test: Antitumor activity against human lung squamous carcinoma SK-MES-1 cells; format: functional, cell-based; procedure, shortened: as §2
[18] = Effect on the proliferation Wild -type and Drug- resistant KB subclones passaged uM; format: functional, Homo sapiens; procedure, shortened: as §3
[19] = (§4) Cytotoxicity for Peripheral blood Lymphocytes; format: functional; conditions: Homo sapiens
Procedure, shortened: (§5)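 Human PBL from HIV-negative donors, isolated on Ficoll-Hypaque. Resting cells (1 × 10^6/mL) exposed up to 3 days to serial drug dilutions, washed, PHA-stimulated 24 h, diluted to 1 × 10^5/mL with PHA and IL-2, viability read after 6 days at 37 °C. Alternatively, PBL stimulated with PHA (2.5 µg/mL) 24 h, then grown with PHA, IL-2 (50 U/mL) and drug, and viable cells counted at day 6. Mean ± SD, three experiments.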

[20] = tested on: HEp-2; test: Antitumor activity against larynx carcinoma Hep-2 cells; format: functional, cell-based; conditions: Homo sapiens; procedure, shortened: as §2
[21] = as §4; format: functional; conditions: Homo sapiens; procedure, shortened: as §5; remark: listed apart in the source
[22] = tested on: Raji; test: Antitumor activity against human Burkitt lym phoma Raji cells; format: functional, cell-based; procedure, shortened: as §1
[23] = tested on: MOLT-4; test: Antitumor activity against human acute T-lymphoblastic leukemia MOLT-4 cells; format: functional, cell-based
[24] = tested on: CCRF-CEM; test: Antitumor activity against human acute T-lymphoblastic leukemia CCRF-CEM cells; format: functional, cell-based; procedure, shortened: as §1
[25] = tested on: HeLa; test: Antitumor activity against cervix carcinoma Hela cells; format: functional, cell-based; conditions: Homo sapiens; procedure, shortened: as §2
[26] = tested on: MCF7; test: Antitumor activity against human breast adenocarcinoma MCF-7 cells; format: functional, cell-based; procedure, shortened: as §2
[27] = tested on: CCRF-SB; test: Antitumor activity against human acute B-lymphoblastic leukemia CCRF-SB cells; format: functional, cell-based; procedure, shortened: as §1
[28] = Compound concentration required to reduce the cell proliferation of Wild type and Drug- resistant human nasopharyngeal carcinoma KB cells by 50%; format: functional, cell-based; procedure, shortened: as §3
[29] = tested on: HT-29; test: Antitumor activity against human colon adenocarcinoma HT-29 cells; format: functional, cell-based; procedure, shortened: as §2
[30] = tested on: G-361; test: Antitumor activity against human skin melanoma G-361 cells; format: functional, cell-based; procedure, shortened: as §2
[31] = tested on: WIL2-NS; test: Anti tumor activity against human splenic B-lympho blastoid Wil2-NS cells; format: functional, cell-based; procedure, shortened: as §1
[32] = tested on: Panel leukemia (Carcinoma cell lines); test: (§6) Cytotoxicity for lymphoblastoid cell lines; format: functional; conditions: Homo sapiens
[33] = tested on: Lymphoblastoid cell; test: as §6; format: functional; conditions: Homo sapiens
[34] = Effect on the proliferation wild-type and drug-resistant KB subclones passaged uM; format: functional, Homo sapiens; procedure, shortened: as §3
[35] = Effect on the proliferation Wild -type and Drug- resistant KB subclones passaged in the presence of vincristine 0.02 uM; format: functional, Homo sapiens; procedure, shortened: as §3

Row | Structure (SMILES) | IC50 [6] [nM] | IC50 [7] [nM] | IC50 [8] [nM] | IC50 [10] [nM] | IC50 [11] [nM] | IC50 [12] [nM] | IC50 [13] [nM] | IC50 [14] [nM] | IC50 [15] [nM] | IC50 [16] [nM] | IC50 [17] [nM] | IC50 [18] [nM] | CC50 [19] [nM] | IC50 [20] [nM] | CC50 [21] [nM] | IC50 [22] [nM] | IC50 [24] [nM] | IC50 [27] [nM] | IC50 [28] [nM] | IC50 [29] [nM] | also measured
1 | CC(=O)c1c2nc3c(C(C)=O)cccc3oc-2cc(=O)c1N |  |  |  |  |  |  |  |  |  |  |  |  |  |  |  |  |  |  |  |  | IC50 [1]: 1800 nM; IC50 [2]: 900 nM; IC50 [3]: 1500 nM; IC50 [4]: 2000 nM; IC50 [5]: 500 nM
2 | Cc1c2oc3c(C)ccc(C(=O)N[C@@H]4C(=O)N[C@H](C(C)C)C(=O)N5CCC[C@H]5C(=O)N(C)CC(=O)N(C)[C@@H](C(C)C)C(=O)O[C@@H]4C)c3nc-2c(C(=O)N[C@@H]2C(=O)N[C@H](C(C)C)C(=O)N3CCC[C@H]3C(=O)N(C)CC(=O)N(C)[C@@H](C(C)C)C(=O)O[C@@H]2C)c(N)c1=O [DACTINOMYCIN] (I: T[dV]P[Sar][NMeV] / II: T[dV]P[Sar][NMeV]; ester I:1-I:C, II:1-II:C; linker I:N-II:N via Actinocin(1to9)) | 200 | 200 | 1 | 1 | 0.8 | 5 | 2 | 8 | 10 | 7 | 4 | 50 | 5 | 4 | 2 | 2 | 1 | 2 | 5 | 6 | IC50 [9]: 3 nM; IC50 [23]: 1 nM; IC50 [25]: 8 nM; IC50 [26]: 6 nM; IC50 [30]: 1 nM; IC50 [31]: 3 nM; CC50 [32]: 3 nM
3 | COc1cccc2c1C(=O)c1c(O)c3c(c(O)c1C2=O)C[C@@](O)(C(=O)CO)C[C@@H]3O[C@H]1C[C@H](N)[C@H](O)[C@H](C)O1 [DOXORUBICIN] | 2800 | 1800 | 10 | 10 | 20 | 40 | 60 | 30 | 120 | 500 | 30 | 400 | 40 | 40 | 90 | 30 | 20 | 30 | 60 | 150 | IC50 [30]: 90 nM; CC50 [33]: 20 nM
4 | COc1cc([C@@H]2c3cc4c(cc3[C@@H](O[C@@H]3O[C@@H]5CO[C@@H](C)O[C@H]5[C@H](O)[C@H]3O)[C@H]3COC(=O)[C@H]23)OCO4)cc(OC)c1O [ETOPOSIDE] | > 20000 | > 20000 |  |  |  |  |  |  |  |  |  |  |  |  |  |  |  |  | 600 |  | IC50 [34]: 6200 nM
5 | CC[C@]1(O)C[C@H]2CN(CCc3c([nH]c4ccccc34)[C@@](C(=O)OC)(c3cc4c(cc3OC)N(C=O)[C@H]3[C@@](O)(C(=O)OC)[C@H](OC(C)=O)[C@]5(CC)C=CCN6CC[C@]43[C@@H]65)C2)C1 [VINCRISTINE] | 50 | 700 |  |  |  |  |  |  |  |  |  |  |  |  |  |  |  |  | 6 |  | IC50 [35]: 200 nM
